Reference: paper PMC6923798 (Bioorganic chemistry, 2018)

Tests used:
SK-MEL-5 = test: NCI in vitro five dose anticancer assay; format: cell-based, human
SK-OV-3 = test: NCI in vitro five dose anticancer assay; format: cell-based, human
SR = test: NCI in vitro five dose anticancer assay; format: cell-based, human; conditions: 48 h
MCF7 = test: NCI in vitro five dose anticancer assay; format: cell-based, human
IGROV1 = test: NCI in vitro five dose anticancer assay; format: cell-based, human
SR cell line = test: NCI in vitro one dose anticancer assay; format: cell-based; conditions: Homo sapiens, 48 h, read-out: % growth inhibition
Method in brief: (§1)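 NCI protocol. Test compound added once at 10−5 M to ~60 human tumour lines from nine subpanels. Incubated 48 h at 37 °C, 5% CO2, 95% air, 100% relative humidity. Endpoint by sulforhodamine B protein staining with spectrophotometric absorbance. Growth of treated cells reported as percent of untreated cells.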

NCI-H460 = test: NCI in vitro five dose anticancer assay; format: cell-based, human
HOP-92 = test: NCI in vitro five dose anticancer assay; format: cell-based, human
[1] = test system: full NCI panel of 60 cell lines; test: NCI in vitro one dose anticancer assay; format: cell-based, human; conditions: 48 h
Method in brief: as §1

HCT-15 = test: NCI in vitro five dose anticancer assay; format: cell-based, human
MDA-MB231/ATCC = test: NCI in vitro five dose anticancer assay; format: cell-based, human
[2] = test system: EGFR, p-EGFR, Src and p-Src in K562 cells; test: Western blot analysis in K562 cells; format: cell-based, human; conditions: K562 cells, 0.2, 0.8, 1.6 μM, 24 h
Method in brief: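 K562 cells incubated 24 h with test compound at 0.2, 0.8 or 1.6 μM, or DMSO. 50 μg protein resolved on 8 or 10% SDS-PAGE and transferred to PVDF. Blocked 1 h in PBS with 3% non-fat milk, 1% BSA, 0.5% Tween-20. Primary antibody overnight, then HRP-IgG 1 h at room temperature. ECL detection on X-ray film.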

HCT-116 = test: NCI in vitro five dose anticancer assay; format: cell-based, human
SK-MEL-2 = test: NCI in vitro five dose anticancer assay; format: cell-based, human
EKVX = test: NCI in vitro five dose anticancer assay; format: cell-based, human; conditions: 48 h
SF-295 = test: NCI in vitro five dose anticancer assay; format: cell-based, human
BT-549 = test: NCI in vitro five dose anticancer assay; format: cell-based, human
SN12C = test: NCI in vitro five dose anticancer assay; format: cell-based, human; conditions: 48 h
KG-1a = test: MTT anti-proliferative assay; format: cell-based, human; conditions: Homo sapiens, KG-1a, 24 h, read-out: IC50 ± SD, KG-1a
LOX IMVI = test: NCI in vitro five dose anticancer assay; format: cell-based, human; conditions: 48 h
HOP-62 = test: NCI in vitro five dose anticancer assay; format: cell-based, human
NCI-H522 = test: NCI in vitro five dose anticancer assay; format: cell-based, human
NCI-H226 = test: NCI in vitro five dose anticancer assay; format: cell-based, human
RXF 393 = test: NCI in vitro five dose anticancer assay; format: cell-based, human
HS 578T = test: NCI in vitro five dose anticancer assay; format: cell-based, human; conditions: 48 h
COLO 205 = test: NCI in vitro five dose anticancer assay; format: cell-based, human
CCRF-CEM = test: NCI in vitro five dose anticancer assay; format: cell-based, human; conditions: 48 h
KM12 = test: NCI in vitro five dose anticancer assay; format: cell-based, human
ACHN = test: NCI in vitro five dose anticancer assay; format: cell-based, human; conditions: 48 h
UO-31 = test: NCI in vitro five dose anticancer assay; format: cell-based, human
OVCAR-8 = test: NCI in vitro five dose anticancer assay; format: cell-based, human
PC-3 = test: NCI in vitro five dose anticancer assay; format: cell-based, human

COc1ccc(C=CC(=O)c2ccc(NC(=O)CSc3nnc(-c4cc(OC)c(OC)c(OC)c4)o3)cc2)cc1 [Compound 8v, N-(4-(3-(4-Methoxyphenyl)acryloyl)phenyl)-2-((5-(3,4,5-trimethoxy-phenyl)-1,3,4-oxadiazol-2-yl)thio)acetamide]
GI50 (SK-MEL-5; Homo sapiens, SK-MEL-5, 48 h): 2140 nM | TGI (SK-MEL-5; SK-MEL-5, Melanoma, five dose, 48 h, SRB): 5240 nM | GI50 (SK-OV-3; Homo sapiens, SK-OV-3, 48 h): 2420 nM | TGI (SK-OV-3; SK-OV-3, Ovarian Cancer, five dose, 48 h, SRB): 5680 nM | GI50 (SR; Homo sapiens): 1860 nM | TGI (SR; Leukemia, five dose, SRB): 4010 nM | GI50 (MCF7; Homo sapiens, MCF7, 48 h): 1270 nM | TGI (MCF7; MCF7, Breast cancer, five dose, 48 h, SRB): 3680 nM | GI50 (IGROV1; Homo sapiens, IGROV-1, 48 h): 1540 nM | TGI (IGROV1; IGROV1, Ovarian Cancer, five dose, 48 h, SRB): 3750 nM | inhibition at 10 µM (SR cell line): 32.9 to 160% | GI50 (NCI-H460; Homo sapiens, NCI-H460, 48 h): 2000 nM | TGI (NCI-H460; NCI-H460, Non-Small Cell Lung Cancer, five dose, 48 h, SRB): 3850 nM | TGI (HOP-92; HOP-92, Non-Small Cell Lung Cancer, five dose, 48 h, SRB): 4230 nM | GI50 (HOP-92; Homo sapiens, HOP-92, 48 h): 1930 nM | number of cell lines with complete cell death ([1]; 10 μM, SRB): 45 | inhibition at 10 µM ([1]; Homo sapiens, 60 cell, read-out: Mean growth inhibition %): 132% | TGI (HCT-15; HCT-15, Colon Cancer, five dose, 48 h, SRB): 3220 nM | GI50 (HCT-15; Homo sapiens, HCT-15, 48 h): 1630 nM | GI50 (MDA-MB231/ATCC; Homo sapiens, MDA-MB-231, 48 h): 1820 nM | TGI (MDA-MB231/ATCC; MDA-MB231/ATCC, Breast cancer, five dose, 48 h, SRB): 3500 nM | protein expression levels of p-EGFR, EGFR, p-Src and Src [2]: downregulated | TGI (HCT-116; HCT-116, Colon Cancer, five dose, 48 h, SRB): 1940 nM | GI50 (HCT-116; Homo sapiens, HCT-116, 48 h): 500 nM | GI50 (SK-MEL-2; Homo sapiens, SK-MEL-2, 48 h): 1790 nM | TGI (SK-MEL-2; SK-MEL-2, Melanoma, five dose, 48 h, SRB): 4820 nM | GI50 (EKVX; Homo sapiens): 1790 nM | TGI (EKVX; Non-Small Cell Lung Cancer, five dose, SRB): 3980 nM | GI50 (SF-295; Homo sapiens, SF-295, 48 h): 1770 nM | TGI (SF-295; SF-295, CNS cancer, five dose, 48 h, SRB): 3350 nM | TGI (BT-549; BT-549, Breast cancer, five dose, 48 h, SRB): 2810 nM | GI50 (BT-549; Homo sapiens, BT-549, 48 h): 1400 nM | GI50 (SN12C; Homo sapiens): 1830 nM | TGI (SN12C; Renal Cancer, five dose, SRB): 3570 nM | IC50 (KG-1a): 3450 ± 250 nM | GI50 (LOX IMVI; Homo sapiens): 320 nM | TGI (LOX IMVI; Melanoma, five dose, SRB): 1280 nM | TGI (HOP-62; HOP-62, Non-Small Cell Lung Cancer, five dose, 48 h, SRB): 4530 nM | GI50 (HOP-62; Homo sapiens, HOP-62, 48 h): 2130 nM | GI50 (NCI-H522; Homo sapiens, NCI-H522, 48 h): 1550 nM | TGI (NCI-H522; NCI-H522, Non-Small Cell Lung Cancer, five dose, 48 h, SRB): 3210 nM | GI50 (NCI-H226; Homo sapiens, NCI-H226, 48 h): 2670 nM | TGI (NCI-H226; NCI-H226, Non-Small Cell Lung Cancer, five dose, 48 h, SRB): 5690 nM | GI50 (RXF 393; Homo sapiens, RXF 393, 48 h): 1740 nM | TGI (RXF 393; RXF 393, Renal Cancer, five dose, 48 h, SRB): 3540 nM | TGI (HS 578T; HS 578T, Breast cancer, five dose, SRB): 7760 nM | GI50 (HS 578T; Homo sapiens, Hs-578T): 2650 nM | TGI (COLO 205; COLO 205, Colon Cancer, five dose, 48 h, SRB): 3840 nM | GI50 (COLO 205; Homo sapiens, COLO 205, 48 h): 1940 nM | GI50 (CCRF-CEM; Homo sapiens): 1840 nM | TGI (CCRF-CEM; Leukemia, five dose, SRB): 4560 nM | GI50 (KM12; Homo sapiens, KM12, 48 h): 1770 nM | TGI (KM12; KM12, Colon Cancer, five dose, 48 h, SRB): 3400 nM | GI50 (ACHN; Homo sapiens): 1720 nM | TGI (ACHN; Renal Cancer, five dose, SRB): 3220 nM | GI50 (UO-31; Homo sapiens, UO-31, 48 h): 1460 nM | TGI (UO-31; UO-31, Renal Cancer, five dose, 48 h, SRB): 2970 nM | GI50 (OVCAR-8; Homo sapiens, OVCAR-8, 48 h): 2320 nM | TGI (OVCAR-8; OVCAR-8, Ovarian Cancer, five dose, 48 h, SRB): 5730 nM | GI50 (PC-3; Homo sapiens, PC-3, 48 h): 1750 nM | TGI (PC-3; PC-3, Prostate Cancer, five dose, 48 h, SRB): 3300 nM
